From ChEMBL document CHEMBL4680340, “Discovery and structure activity relationship of glyoxamide derivatives as anti-hepatitis B virus agents” (Bioorg Med Chem, 2021)

Experiments:
[1] = test system: Hepatitis B virus; experiment: Antiviral activity against Hepatitis B virus infected in human HePAD38 cells assessed as reduction in viral DNA replication incubated for 7 days by RT-PCR analysis; type: functional, organism-based; conditions: HePAD38, 168 h; for EC90: time 7 day
Summary of the method: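 HepAD38 cells seeded and held 2 days at 37 °C, 5% CO2, then washed with PBS; compounds added in duplicate at various concentrations in tetracycline-free medium (from 40 mM stocks). Day 7: total DNA extracted, HBV DNA quantified by real-time PCR; ΔCT against untreated tetracycline-free control; EC50 and EC90 computed.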

[2] = Cytotoxicity against human CEM cells assessed as reduction in cell viability by MTT assay; type: cell-based; conditions: CEM (CCRF-CEM) cells
[3] = Cytotoxicity against human PBMC cells assessed as reduction in cell viability by MTT assay; type: cell-based
[4] = Cytotoxicity against African green monkey Vero cells assessed as reduction in cell viability by MTT assay; type: cell-based; conditions: chlorocebus sabaeus
[5] = Cytotoxicity against human HepG2 cells assessed as reduction in cell viability by MTT assay; type: cell-based
[6] = Therapeutic index, ratio of CC50 for human HepG2 cells to IC50 for Hepatitis B virus infected in human HePAD38 cells; type: toxicity, cell-based; conditions: read-out: Ratio CC50/IC50

Row | Structure (SMILES) | EC50 [1] [µM] | EC90 [1] [µM] | CC50 [2] [µM] | CC50 [3] [µM] | CC50 [4] [µM] | CC50 [5] [µM] | selectivity ratio [6]
1 | Cc1c(C(=O)C(=O)Nc2nccs2)c(C)n(C)c1C(=O)Nc1ccc(F)c(F)c1 | 0.006 | 0.03 | 26.8 | > 100 | > 100 | 83.9 | 
2 | Cc1c(C(=O)C(=O)Nc2nc3ccccc3[nH]2)c(C)n(C)c1C(=O)Nc1ccc(F)c(F)c1 | 0.21 | 3.44 | 35.8 | 90 | 46.9 | 74.9 | 
3 | C#CCNC(=O)C(=O)c1cc(C(=O)Nc2ccc(F)c(F)c2)n(C)c1 | 5.6 | > 10 | 70.3 | 57.9 | 89 | > 100 | 
4 | Cc1c(C(=O)C(=O)N2CCN(C)CC2)c(C)n(C)c1C(=O)Nc1ccc(F)c(F)c1 | 0.005 | 0.1 | 24.7 | ≥ 100 | ≥ 100 | 95.4 | 
5 | C#CCNC(=O)C(=O)c1c(C)c(C(=O)Nc2ccc(F)c(F)c2)n(C)c1C | 0.003 | 0.014 | > 100 | > 100 | 46.4 | > 100 | > 33300
6 | Cc1c(C(=O)C(=O)NCc2nccn2C)c(C)n(C)c1C(=O)Nc1ccc(F)c(F)c1 | 0.01 | 0.17 | 46.9 | > 100 | 50.6 | 34.7 | 
7 | Cn1cc(C(=O)C(=O)N2CCOCC2)cc1C(=O)Nc1ccc(F)c(F)c1 | 1.1 | 4.62 | > 100 | > 100 | 41.9 | 93.9 | 
8 | CCOC(=O)C1=C(CN2CCOCC2)NC(c2nccs2)=NC1c1ccc(F)cc1Br (centres undefined) | 0.08 | 0.28 |  |  |  |  | 
9 | Cc1c(C(=O)C(=O)Nc2ccccn2)c(C)n(C)c1C(=O)Nc1ccc(F)c(F)c1 | 0.004 | 0.06 | 14.6 | > 100 | > 100 | 83.7 | 
10 | C=CCNC(=O)C(=O)c1cc(C(=O)Nc2ccc(F)c(F)c2)n(C)c1 | 0.09 | 3.05 | > 100 | > 100 | 68.1 | > 100 | 
11 | O=C(Nc1ccc(F)c(F)c1)c1cc(S(=O)(=O)N2CC(F)(F)C2)ccc1F | 1.2 | 6.3 |  |  |  |  | 
12 | Cn1cc(C(=O)C(=O)Nc2ccccc2)cc1C(=O)Nc1ccc(F)c(F)c1 | 0.08 | 1.8 | > 100 | > 100 | 13.4 | > 100 | 
13 | Cn1cc(C(=O)C(=O)NCC#N)cc1C(=O)Nc1ccc(F)c(F)c1 | 5.16 | 10 | > 100 | > 100 | 91.4 | > 100 | 
14 | Cn1cc(C(=O)C(=O)NCc2ccccc2)cc1C(=O)Nc1ccc(F)c(F)c1 | 0.41 | 7.95 | > 100 | > 100 | 62.4 | > 100 | 
15 | Cn1cc(C(=O)C(=O)Nc2nccs2)cc1C(=O)Nc1ccc(F)c(F)c1 | 0.47 | 4.1 | > 100 | > 100 | 31.2 | > 100 | 
16 | Nc1ccn([C@@H]2CS[C@H](CO)O2)c(=O)n1 [LAMIVUDINE] | 0.41 | 1.65 | > 100 | > 100 | > 100 | > 100 | 
17 | Cn1cc(C(=O)C(=O)N2CC(F)(F)C2)cc1C(=O)Nc1ccc(F)c(F)c1 | 3.8 | 9.67 | > 100 | > 100 | > 100 | > 100 | 
18 | Cc1c(C(=O)C(=O)NCc2ccccn2)c(C)n(C)c1C(=O)Nc1ccc(F)c(F)c1 | 0.16 | 2.02 | 38.4 | > 100 | 9.6 | 7.2 | 
19 | CCN(CC)C(=O)C(=O)c1c(C)c(C(=O)Nc2ccc(F)c(F)c2)n(C)c1C | 0.58 | 5.64 | 16.8 | 91.7 | > 100 | 89.9 | 
20 | Cn1cc(C(=O)C(=O)NOC2CCCC2)cc1C(=O)Nc1ccc(F)c(F)c1 | 0.56 | 2.95 | 37.9 | ≥ 100 | 80.1 | > 100 | 
21 | C=C1[C@H](CO)[C@@H](O)C[C@@H]1n1cnc2c(=O)[nH]c(N)nc21 | 0.0006 | 0.011 | > 100 | 15.7 | > 100 | > 100 | 
